Experimental data taken from ChEMBL document CHEMBL1132698, “3-(Piperazinylpropyl)indoles: selective, orally bioavailable h5-HT1D receptor agonists as potential antimigraine agents” (J Med Chem, 1999).

What was measured:
[1] = molecular target: 5-hydroxytryptamine receptor 1B (Homo sapiens, UniProt P28222); experiment: Displacement of [3H]5-HT binding from cloned human 5-hydroxytryptamine 1B receptor stably expressed in CHO cells.; type: cell-based
[2] = molecular target: T1, 5-hydroxytryptamine receptor 1D (Homo sapiens, UniProt P28221); experiment: Displacement of [3H]5-HT binding from human 5-hydroxytryptamine 1D receptor expressed in CHO cells; type: cell-based
T1 sequence (P28221 whole entry): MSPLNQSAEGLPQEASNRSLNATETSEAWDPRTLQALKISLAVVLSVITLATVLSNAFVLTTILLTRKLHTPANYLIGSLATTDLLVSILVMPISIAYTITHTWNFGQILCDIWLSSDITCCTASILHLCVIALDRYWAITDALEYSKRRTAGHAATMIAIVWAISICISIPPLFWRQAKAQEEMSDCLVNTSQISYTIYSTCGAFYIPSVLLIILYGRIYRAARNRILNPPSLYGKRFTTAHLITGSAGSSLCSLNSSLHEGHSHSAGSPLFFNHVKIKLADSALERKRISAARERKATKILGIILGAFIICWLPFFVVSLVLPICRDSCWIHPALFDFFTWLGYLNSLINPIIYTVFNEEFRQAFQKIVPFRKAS

[3] = molecular target: T1, 5-hydroxytryptamine receptor 1D; experiment: Relative efficacy in stimulation of [35S]GTP-gamma-S, binding in CHO cells compared to 5-HT; type: functional, cell-based
[4] = molecular target: T1, 5-hydroxytryptamine receptor 1D; experiment: Displacement of [3H]5-HT binding to the cloned human 5-hydroxytryptamine 1D receptor stably expressed in CHO cells; type: cell-based
Method in brief: (§1)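 Membranes from CHO cells stably expressing human 5-HT1D receptor were washed, pre-incubated 10 min at 37 °C, then assayed at 0.2 mg protein/mL in 50 mM Tris-HCl pH 7.7 with 4 mM CaCl2, 0.01 mM pargyline and 0.1% ascorbate. […] Filtration and counting followed; IC50 came from nonlinear regression; ≥3 experiments, geometric means.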

[5] = molecular target: T1, 5-hydroxytryptamine receptor 1D; experiment: Stimulation of [35S]GTP-gamma-S, binding in CHO cells expressing the human 5-hydroxytryptamine 1D receptor.; type: functional, cell-based
Method in brief: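 Membranes from CHO cells stably expressing human 5-HT1D were used at 40 μg protein/mL in HEPES 20 mM, NaCl 100 mM, MgCl2 10 mM, pargyline, ascorbate, pH 7.4. They were preincubated with 100 μM GDP plus compound for 20 min at 30 °C, then 15 min on ice. 100 pM [35S]GTPγS was added for 30 min at 30 °C, followed by filtration and counting. EC50 and Emax (relative to 5-HT maximum) came from nonlinear regression.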

[6] = molecular target: T1, 5-hydroxytryptamine receptor 1D; experiment: Stimulation of [35S]GTP-gamma-S, binding in CHO cells expressing the 5-hydroxytryptamine 1D receptor; type: functional, cell-based
[7] = molecular target: T1, 5-hydroxytryptamine receptor 1D; experiment: Displacement of [3H]5-HT from human 5-hydroxytryptamine 1D receptor expressed in CHO cells; type: cell-based; method in brief: as §1

Chain of 5-hydroxytryptamine receptor 1B (P28222 whole entry): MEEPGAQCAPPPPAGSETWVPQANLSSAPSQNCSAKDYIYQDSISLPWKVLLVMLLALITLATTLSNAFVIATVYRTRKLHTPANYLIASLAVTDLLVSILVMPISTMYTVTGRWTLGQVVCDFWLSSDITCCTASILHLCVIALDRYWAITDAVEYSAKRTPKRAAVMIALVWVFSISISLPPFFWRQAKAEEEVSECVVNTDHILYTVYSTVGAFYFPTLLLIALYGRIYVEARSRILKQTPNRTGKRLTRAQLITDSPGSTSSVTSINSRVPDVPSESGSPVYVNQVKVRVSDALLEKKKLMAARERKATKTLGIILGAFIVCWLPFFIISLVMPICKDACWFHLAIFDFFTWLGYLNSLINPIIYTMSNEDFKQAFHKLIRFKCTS

| Structure (SMILES) | IC50 [1] [nM] | IC50 [2] [nM] | Relative efficacy [3] [%] | IC50 [4] [nM] | EC50 [5] [nM] | EC50 [6] [nM] | IC50 [7] [nM] |
| --- | --- | --- | --- | --- | --- | --- | --- |
| c1ccc(CNC[C@@H]2CCN(CCc3c[nH]c4ccc(-n5cnnc5)cc34)C2)cc1 | 37 | 0.6 | 102 |  |  |  |  |
| CNCC(c1ccccc1)N1CCN(CCCc2c[nH]c3ccc(-n4cnnc4)cc23)CC1 (stereo not drawn) | 17 |  | 103 | 0.9 | 1.7 |  |  |
| CC(c1ccccc1)N1CCN(CCCc2c[nH]c3ccc(-n4cnnc4)cc23)CC1 (stereo not drawn) | 13 |  |  | 1 |  |  |  |
| c1cnc(N2CCN(CCCc3c[nH]c4ccc(-n5cnnc5)cc34)CC2)nc1 | 0.5 |  | 59 | 0.6 | 0.6 |  |  |
| CN(C)CCc1c[nH]c2ccc(-n3cnnc3)cc12 |  |  | 115 |  |  |  |  |
| NC(=O)C(c1ccccc1)N1CCN(CCCc2c[nH]c3ccc(-n4cnnc4)cc23)CC1 (stereo in doubt; 6q) [listing 1 of 2 here] |  |  | 61 |  |  |  |  |
| Cc1noc(-c2ccc(CCN3CCN(CCCc4c[nH]c5ccc(-n6cnnc6)cc45)CC3)cc2)n1 | 46 |  |  | 6.9 |  |  |  |
| O=C1CN(Cc2ccccc2)CCN1CCCc1c[nH]c2ccc(-n3cnnc3)cc12 | 3900 |  |  | 173 |  |  |  |
| O=C1CN(CCCc2c[nH]c3ccc(-n4cnnc4)cc23)CCN1CCc1ccccc1 | 78 |  |  | 5.2 |  |  |  |
| NC(=O)C(c1ccccc1)N1CCN(CCCc2c[nH]c3ccc(-n4cnnc4)cc23)CC1 (stereo in doubt; 6p) [listing 1 of 2 here] | 13 |  |  | 0.2 | 0.2 |  |  |
| NC(=O)C(c1ccccc1)N1CCN(CCCc2c[nH]c3ccc(-n4cnnc4)cc23)CC1 (stereo in doubt; 6p) [listing 2 of 2 here] |  |  | 77 |  |  |  |  |
| CC(=O)Nc1ccc(CCN2CCN(CCCc3c[nH]c4ccc(-n5cnnc5)cc34)CC2)cc1 | 260 |  | 85 |  | 1.8 |  |  |
| c1cc2[nH]cc(CCCN3CCOCC3)c2cc1-n1cnnc1 | 7.4 |  |  | 8.8 |  |  |  |
| c1cc2[nH]cc(CCN3CCCC3)c2cc1-n1cnnc1 |  |  | 120 |  |  |  |  |
| CN(C)C(=O)C(c1ccccc1)N1CCN(CCCc2c[nH]c3ccc(-n4cnnc4)cc23)CC1 (stereo not drawn) | 102 |  | 68 | 1 | 0.8 |  |  |
| c1cc2[nH]cc(CCCN3CCNCC3)c2cc1-n1cnnc1 | 145 |  |  | 31 |  |  |  |
| OCC(c1ccccc1)N1CCN(CCCc2c[nH]c3ccc(-n4cnnc4)cc23)CC1 (stereo not drawn) | 9.5 |  | 74 | 0.7 | 0.3 |  |  |
| S=C1CN(CCCc2c[nH]c3ccc(-n4cnnc4)cc23)CCN1Cc1ccccc1 | 18 |  | 97 | 0.8 | 2.3 |  |  |
| O=C1CN(CCCc2c[nH]c3ccc(-n4cnnc4)cc23)CCN1Cc1ccccc1 | 282 |  | 85 | 6.6 | 7.5 |  |  |
| NC(=O)C(c1ccccc1)N1CCN(CCCc2c[nH]c3ccc(-n4cnnc4)cc23)CC1 (stereo in doubt; 6q) [listing 2 of 2 here] | 55 | 2.3 |  |  |  | 3.8 |  |
| CN1CCN(CCc2c[nH]c3ccc(-n4cnnc4)cc23)CC1 | 304 |  | 61 | 134 |  | 105 |  |
| c1ccc(CN2CCN(CCCc3c[nH]c4ccc(-n5cnnc5)cc34)CC2)cc1 | 11 |  | 57 | 0.1 | 0.2 |  |  |

Next, values leading:

| IC50 [1] [nM] | IC50 [2] [nM] | Relative efficacy [3] [%] | IC50 [4] [nM] | EC50 [5] [nM] | EC50 [6] [nM] | IC50 [7] [nM] | Structure (SMILES) |
| --- | --- | --- | --- | --- | --- | --- | --- |
| 18 |  | 67 | 0.4 | 0.3 |  |  | c1ccc(CN2CCN(CCCc3c[nH]c4ccc(-n5cnnc5)cc34)CC2)nc1 |
| 282 | 5.2 | 82 |  |  | 11 |  | FC(F)(F)c1ccc(CN2CCN(CCCc3c[nH]c4ccc(-n5cnnc5)cc34)CC2)cc1 |
| 45 |  | 94 | 0.8 | 0.3 |  |  | CC(CN1CCN(CCCc2c[nH]c3ccc(-n4cnnc4)cc23)CC1)c1ccccc1 (stereo not drawn) |
| 27 |  | 70 |  | 0.3 |  | 1.1 | c1cc(CN2CCN(CCCc3c[nH]c4ccc(-n5cnnc5)cc34)CC2)co1 |
| 130 |  | 71 | 0.7 | 1.1 |  |  | N#Cc1ccc(CN2CCN(CCCc3c[nH]c4ccc(-n5cnnc5)cc34)CC2)cc1 |
| 56 |  | 78 | 2.5 | 6.1 |  |  | CC(=O)Nc1ccc(CN2CCN(CCCc3c[nH]c4ccc(-n5cnnc5)cc34)CC2)cc1 |
|  |  | 81 |  |  |  |  | Fc1ccc(CCN2CCN(CCCc3c[nH]c4ccc(-n5cnnc5)cc34)CC2)cc1 |
| 59 |  | 63 | 0.5 | 1.2 |  |  | Clc1ccc(CN2CCN(CCCc3c[nH]c4ccc(-n5cnnc5)cc34)CC2)cc1 |
| 85 |  | 68 | 4.9 | 4 |  |  | c1ccc(CCCN2CCN(CCCc3c[nH]c4ccc(-n5cnnc5)cc34)CC2)cc1 |
| 18 |  | 66 | 0.4 | 0.5 |  |  | c1coc(CN2CCN(CCCc3c[nH]c4ccc(-n5cnnc5)cc34)CC2)c1 |
| 23 |  | 66 | 0.6 | 1 |  |  | c1cc(CN2CCN(CCCc3c[nH]c4ccc(-n5cnnc5)cc34)CC2)ccn1 |
| 36 |  | 68 | 1.6 | 2 |  |  | c1c[nH]c(CN2CCN(CCCc3c[nH]c4ccc(-n5cnnc5)cc34)CC2)n1 |
| 20 |  | 77 | 0.1 | 0.3 |  |  | Fc1ccc(CN2CCN(CCCc3c[nH]c4ccc(-n5cnnc5)cc34)CC2)cc1 |
|  |  | 73 |  | 1.7 |  |  | c1ccc(CCN2CCN(CCCc3c[nH]c4ccc(-n5cnnc5)cc34)CC2)cc1 |
| 72 |  | 88 | 0.5 | 1 |  |  | Fc1cccc(CCN2CCN(CCCc3c[nH]c4ccc(-n5cnnc5)cc34)CC2)c1 |
| 93 |  | 69 | 4.9 | 7.8 |  |  | c1cncc(CCN2CCN(CCCc3c[nH]c4ccc(-n5cnnc5)cc34)CC2)c1 |
| 98 |  | 80 | 0.5 | 1.4 |  |  | Fc1ccccc1CCN1CCN(CCCc2c[nH]c3ccc(-n4cnnc4)cc23)CC1 |
| 5100 |  |  | 210 |  |  |  | CN1CCN(CCCCc2c[nH]c3ccc(-n4cnnc4)cc23)CC1 |
| 13 |  |  | 1.4 |  |  |  | c1ccc(N2CCN(CCCc3c[nH]c4ccc(-n5cnnc5)cc34)CC2)cc1 |
| 83 |  | 91 | 0.9 | 0.7 |  |  | Fc1ccc(CCN2CCN(CCCc3c[nH]c4ccc(-n5cnnc5)cc34)CC2)cc1F |
| 22 |  | 69 | 0.3 | 0.3 |  |  | c1cncc(CN2CCN(CCCc3c[nH]c4ccc(-n5cnnc5)cc34)CC2)c1 |
| 309 |  | 95 | 33 |  | 54 |  | CN1CCN(CCCc2c[nH]c3ccc(-n4cnnc4)cc23)CC1 |
| 2.4 |  | 70 | 0.2 | 0.2 |  |  | CC(=O)Nc1cccc(CN2CCN(CCCc3c[nH]c4ccc(-n5cnnc5)cc34)CC2)c1 |
